ChEMBL document CHEMBL5705899 (Biochem J, 2014)
Calls of active or inactive are those of the source. No cut-off for these calls is given here.

Tests used:
[1] = molecular target: MAP/microtubule affinity-regulating kinase 3 (Homo sapiens) (UniProt P27448); test: Inhibition of recombinant human N-terminal His6-tagged MARK3 (2 to 729 residues) expressed in baculovirus infected Sf21 cells assessed as remaining activity at 1 uM using CHKtide as substrate incubated for 30 mins in presence of [gamma-33P]ATP by filter binding method relative to control
[2] = molecular target: Serine/threonine-protein kinase BRSK1 (Homo sapiens) (UniProt Q8TDC3); test: Inhibition of recombinant human N-terminal His6-tagged BRSK1 (2 to 778 residues) expressed in baculovirus infected Sf21 cells assessed as remaining activity at 1 uM using KKLNRTLSFAEPG as substrate incubated for 30 mins in presence of [gamma-33P]ATP by filter binding method relative to control
[3] = molecular target: Serine/threonine-protein kinase BRSK2 (Homo sapiens) (UniProt Q8IWQ3); test: Inhibition of recombinant human N-terminal His6-tagged BRSK2 (2 to 674 residues) expressed in baculovirus infected Sf21 cells assessed as remaining activity at 1 uM using KKLNRTLSFAEPG as substrate incubated for 30 mins in presence of [gamma-33P]ATP by filter binding method relative to control
[4] = molecular target: Tyrosine-protein kinase JAK2 (Homo sapiens) (UniProt O60674); test: Inhibition of JAK2 (unknown origin) assessed as remaining activity at 1 uM relative to control
Method in brief: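 Dundee panel of 140 protein kinases, tested at a single 1 μM concentration. Each assay was run in triplicate. Remaining activity is expressed relative to a control reaction without inhibitor, as mean ± S.D. Conditions for each kinase were those of the screening centre.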

[5] = molecular target: Tyrosine-protein kinase CSK (Homo sapiens) (UniProt P41240); test: Inhibition of human CSK at 1 uM using polyEY as substrate in presence of 33P-ATP by ProQinase assay
[6] = molecular target: Tyrosine-protein kinase Fer (Homo sapiens) (UniProt P16591); test: Inhibition of human FER at 1 uM using polyEY as substrate in presence of 33P-ATP by ProQinase assay
[7] = molecular target: T1, 3-phosphoinositide-dependent protein kinase 1 (Homo sapiens) (UniProt O15530); test: Inhibition of human PDK1 at 1 uM using bio-4xCHKT as substrate in presence of 33P-ATP by ProQinase assay
T1 sequence (whole entry): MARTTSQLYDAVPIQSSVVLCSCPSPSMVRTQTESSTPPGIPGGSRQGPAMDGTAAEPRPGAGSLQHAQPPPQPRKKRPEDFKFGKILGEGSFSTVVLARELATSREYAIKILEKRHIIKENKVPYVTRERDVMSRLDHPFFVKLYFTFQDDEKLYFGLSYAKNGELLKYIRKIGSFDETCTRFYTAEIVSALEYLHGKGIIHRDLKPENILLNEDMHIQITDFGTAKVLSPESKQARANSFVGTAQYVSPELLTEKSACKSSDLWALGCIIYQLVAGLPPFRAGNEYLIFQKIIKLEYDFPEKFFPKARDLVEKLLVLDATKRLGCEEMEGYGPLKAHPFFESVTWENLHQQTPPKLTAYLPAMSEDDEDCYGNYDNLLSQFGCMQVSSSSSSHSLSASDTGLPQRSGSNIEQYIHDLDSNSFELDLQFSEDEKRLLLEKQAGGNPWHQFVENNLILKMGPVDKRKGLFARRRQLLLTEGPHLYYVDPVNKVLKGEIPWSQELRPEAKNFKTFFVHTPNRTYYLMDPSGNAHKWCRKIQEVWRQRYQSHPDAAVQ

[8] = molecular target: Tyrosine-protein kinase ABL2 (Homo sapiens) (UniProt P42684); test: Inhibition of human ABL2 at 1 uM using poly(Ala,Glu,Lys,Tyr) as substrate in presence of 33P-ATP by ProQinase assay
[9] = molecular target: Inhibitor of nuclear factor kappa-B kinase subunit epsilon (Homo sapiens) (UniProt Q14164); test: Inhibition of human IKKepsilon at 1 uM using RBER-GSK3 as substrate in presence of 33P-ATP by ProQinase assay
[10] = molecular target: Ribosomal protein S6 kinase alpha-3 (Homo sapiens) (UniProt P51812); test: Inhibition of human RPS6KA3 at 1 uM using bio-4xCHKT as substrate in presence of 33P-ATP by ProQinase assay
[11] = molecular target: Serine/threonine-protein kinase WNK2 (Homo sapiens) (UniProt Q9Y3S1); test: Inhibition of human WNK2 at 1 uM using RBER-CHKtide as substrate in presence of 33P-ATP by ProQinase assay
[12] = molecular target: Serine/threonine-protein kinase PAK 1 (Homo sapiens) (UniProt Q13153); test: Inhibition of human PAK1 at 1 uM using RBER-CHKtide as substrate in presence of 33P-ATP by ProQinase assay
[13] = molecular target: Dual specificity tyrosine-phosphorylation-regulated kinase 2 (Homo sapiens) (UniProt Q92630); test: Inhibition of human DYRK2 at 1 uM using RBER-IRStide as substrate in presence of 33P-ATP by ProQinase assay
[14] = molecular target: Wee1-like protein kinase (Homo sapiens) (UniProt P30291); test: Inhibition of human WEE1 at 1 uM using poly(Ala,Glu,Lys,Tyr) as substrate in presence of 33P-ATP by ProQinase assay
[15] = molecular target: Serine/threonine-protein kinase TAO2 (Homo sapiens) (UniProt Q9UL54); test: Inhibition of human TAOK2 at 1 uM using casein as substrate in presence of 33P-ATP by ProQinase assay
[16] = molecular target: Dual specificity mitogen-activated protein kinase kinase 1 (Homo sapiens) (UniProt Q02750); test: Inhibition of human MEK1 at 1 uM using ERK2-KR as substrate in presence of 33P-ATP by ProQinase assay
[17] = molecular target: Diacylglycerol kinase zeta (Homo sapiens) (UniProt Q13574); test: Inhibition of recombinant human N-terminal His6-tagged DGKzeta (1 to 929 residues) expressed in baculovirus expression system at 1 uM using diacyl-glycerol as substrate incubated for 40 mins by ADP-Glo assay
[18] = molecular target: Choline/ethanolamine kinase (Homo sapiens) (UniProt Q9Y259); test: Inhibition of recombinant human N-terminal GST-tagged CHKbeta (1 to 395 residues) expressed in Escherichia coli at 1 uM using choline chloride as substrate incubated for 40 mins by ADP-Glo assay
[19] = molecular target: Phosphatidylinositol 4-kinase beta (Homo sapiens, UniProt Q9UBF8); test: Inhibition of recombinant human N-terminal His6-tagged PIK4Cbeta (1 to 801 residues) expressed in baculovirus expression system at 1 uM using […] as substrate incubated for 45 mins by ADP-Glo assay
[20] = molecular target: Phosphatidylinositol 4-phosphate 3-kinase C2 domain-containing subunit beta (Homo sapiens, UniProt O00750); test: Inhibition of PI3KC2beta (unknown origin) at 1 uM

Chain of Serine/threonine-protein kinase BRSK1 (Homo sapiens) (Q8TDC3 whole entry, the tested form may be a part): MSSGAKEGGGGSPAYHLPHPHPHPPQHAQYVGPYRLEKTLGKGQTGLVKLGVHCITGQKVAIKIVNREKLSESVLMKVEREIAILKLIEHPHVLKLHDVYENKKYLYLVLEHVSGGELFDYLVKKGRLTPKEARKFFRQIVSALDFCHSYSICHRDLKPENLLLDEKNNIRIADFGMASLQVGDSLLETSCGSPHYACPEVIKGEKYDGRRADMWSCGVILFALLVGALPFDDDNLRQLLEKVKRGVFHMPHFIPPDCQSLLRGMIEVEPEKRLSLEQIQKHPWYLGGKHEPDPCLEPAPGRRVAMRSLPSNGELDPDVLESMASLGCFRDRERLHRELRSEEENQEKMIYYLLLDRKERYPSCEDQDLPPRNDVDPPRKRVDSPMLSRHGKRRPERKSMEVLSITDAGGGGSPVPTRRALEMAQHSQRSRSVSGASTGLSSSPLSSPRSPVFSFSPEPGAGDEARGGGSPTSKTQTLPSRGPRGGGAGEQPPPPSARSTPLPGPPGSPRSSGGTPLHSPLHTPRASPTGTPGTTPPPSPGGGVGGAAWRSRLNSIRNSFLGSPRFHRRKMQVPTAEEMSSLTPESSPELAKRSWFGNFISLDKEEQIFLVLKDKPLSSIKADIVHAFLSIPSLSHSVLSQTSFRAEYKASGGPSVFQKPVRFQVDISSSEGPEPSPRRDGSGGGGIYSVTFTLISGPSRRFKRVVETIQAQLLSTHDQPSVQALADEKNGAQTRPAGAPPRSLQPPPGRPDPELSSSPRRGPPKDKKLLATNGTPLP
Chain of Inhibitor of nuclear factor kappa-B kinase subunit epsilon (Homo sapiens) (Q14164 whole entry): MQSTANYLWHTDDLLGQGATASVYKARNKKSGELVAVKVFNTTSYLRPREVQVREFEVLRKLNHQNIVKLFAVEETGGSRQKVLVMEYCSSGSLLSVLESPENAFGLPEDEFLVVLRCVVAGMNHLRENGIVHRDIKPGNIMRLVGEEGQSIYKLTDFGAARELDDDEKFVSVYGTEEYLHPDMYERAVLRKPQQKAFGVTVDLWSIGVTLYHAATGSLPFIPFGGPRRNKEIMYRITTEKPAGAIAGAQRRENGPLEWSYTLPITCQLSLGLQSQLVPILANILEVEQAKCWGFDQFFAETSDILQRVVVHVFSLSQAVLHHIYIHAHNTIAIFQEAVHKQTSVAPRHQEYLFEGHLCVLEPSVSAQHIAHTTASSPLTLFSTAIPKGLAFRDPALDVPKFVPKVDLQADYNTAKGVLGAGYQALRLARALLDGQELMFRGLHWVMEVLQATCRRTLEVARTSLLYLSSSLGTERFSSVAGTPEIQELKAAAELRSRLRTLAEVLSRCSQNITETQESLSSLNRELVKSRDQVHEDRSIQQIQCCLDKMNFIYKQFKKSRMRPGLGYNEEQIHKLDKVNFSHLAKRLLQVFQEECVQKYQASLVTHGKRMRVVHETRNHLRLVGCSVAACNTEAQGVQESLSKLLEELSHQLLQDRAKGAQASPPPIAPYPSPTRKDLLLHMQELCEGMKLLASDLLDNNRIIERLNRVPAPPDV
Chain of Ribosomal protein S6 kinase alpha-3 (Homo sapiens) (P51812 whole entry): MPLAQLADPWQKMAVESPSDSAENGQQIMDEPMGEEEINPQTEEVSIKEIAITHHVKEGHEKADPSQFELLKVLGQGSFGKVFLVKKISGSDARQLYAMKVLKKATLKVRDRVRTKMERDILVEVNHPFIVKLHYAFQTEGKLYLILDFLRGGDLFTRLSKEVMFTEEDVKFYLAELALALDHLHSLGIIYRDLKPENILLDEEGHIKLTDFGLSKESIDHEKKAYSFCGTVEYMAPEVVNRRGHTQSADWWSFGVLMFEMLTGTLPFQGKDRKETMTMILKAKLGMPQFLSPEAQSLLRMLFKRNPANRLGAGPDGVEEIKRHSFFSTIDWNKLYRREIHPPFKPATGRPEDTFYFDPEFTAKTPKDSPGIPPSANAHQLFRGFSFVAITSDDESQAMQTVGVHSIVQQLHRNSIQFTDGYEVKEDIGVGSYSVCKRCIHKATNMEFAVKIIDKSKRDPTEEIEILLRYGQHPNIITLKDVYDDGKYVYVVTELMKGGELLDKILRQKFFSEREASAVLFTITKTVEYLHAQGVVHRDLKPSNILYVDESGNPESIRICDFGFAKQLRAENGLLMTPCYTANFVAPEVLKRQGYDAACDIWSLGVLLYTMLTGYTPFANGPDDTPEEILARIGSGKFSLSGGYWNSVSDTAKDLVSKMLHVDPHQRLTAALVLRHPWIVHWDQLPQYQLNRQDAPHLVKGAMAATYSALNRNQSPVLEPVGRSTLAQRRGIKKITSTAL
Chain of MAP/microtubule affinity-regulating kinase 3 (Homo sapiens) (P27448 whole entry, looked up, the tested form may be a part): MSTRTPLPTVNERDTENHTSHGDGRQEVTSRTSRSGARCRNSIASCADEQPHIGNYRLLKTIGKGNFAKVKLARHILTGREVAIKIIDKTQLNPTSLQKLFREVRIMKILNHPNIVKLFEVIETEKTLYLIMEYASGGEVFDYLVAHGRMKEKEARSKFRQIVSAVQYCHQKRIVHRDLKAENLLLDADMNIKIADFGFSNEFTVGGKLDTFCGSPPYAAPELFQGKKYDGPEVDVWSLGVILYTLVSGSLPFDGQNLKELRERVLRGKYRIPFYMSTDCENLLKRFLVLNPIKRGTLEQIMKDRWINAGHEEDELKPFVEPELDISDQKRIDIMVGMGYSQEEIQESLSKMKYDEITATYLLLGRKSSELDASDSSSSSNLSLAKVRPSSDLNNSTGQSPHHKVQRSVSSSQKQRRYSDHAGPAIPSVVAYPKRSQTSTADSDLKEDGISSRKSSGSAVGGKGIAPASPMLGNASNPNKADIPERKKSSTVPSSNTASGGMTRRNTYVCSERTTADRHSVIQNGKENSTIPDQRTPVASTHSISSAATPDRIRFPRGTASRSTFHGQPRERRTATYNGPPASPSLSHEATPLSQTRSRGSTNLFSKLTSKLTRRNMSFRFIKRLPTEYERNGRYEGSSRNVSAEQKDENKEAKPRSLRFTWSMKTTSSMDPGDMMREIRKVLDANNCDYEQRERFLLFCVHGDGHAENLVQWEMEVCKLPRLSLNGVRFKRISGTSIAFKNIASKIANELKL
Chain of Dual specificity tyrosine-phosphorylation-regulated kinase 2 (Homo sapiens) (Q92630 whole entry): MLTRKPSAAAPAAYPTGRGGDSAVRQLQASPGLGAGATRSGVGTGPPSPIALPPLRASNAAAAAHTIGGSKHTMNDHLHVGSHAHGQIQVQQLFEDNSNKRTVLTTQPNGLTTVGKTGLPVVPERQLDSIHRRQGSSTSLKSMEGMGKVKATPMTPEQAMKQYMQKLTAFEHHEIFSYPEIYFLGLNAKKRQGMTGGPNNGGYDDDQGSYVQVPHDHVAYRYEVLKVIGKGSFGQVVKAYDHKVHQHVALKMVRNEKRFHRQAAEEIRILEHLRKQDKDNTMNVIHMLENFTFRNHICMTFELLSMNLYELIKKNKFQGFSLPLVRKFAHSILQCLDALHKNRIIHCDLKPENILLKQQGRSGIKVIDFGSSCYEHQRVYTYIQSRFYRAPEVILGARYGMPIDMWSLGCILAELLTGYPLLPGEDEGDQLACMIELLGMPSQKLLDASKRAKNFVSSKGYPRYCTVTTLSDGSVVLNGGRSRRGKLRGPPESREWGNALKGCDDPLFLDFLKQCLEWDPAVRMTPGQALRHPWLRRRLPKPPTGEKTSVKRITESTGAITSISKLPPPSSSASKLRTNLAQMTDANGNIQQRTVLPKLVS
Chain of Tyrosine-protein kinase Fer (Homo sapiens) (P16591 whole entry, looked up): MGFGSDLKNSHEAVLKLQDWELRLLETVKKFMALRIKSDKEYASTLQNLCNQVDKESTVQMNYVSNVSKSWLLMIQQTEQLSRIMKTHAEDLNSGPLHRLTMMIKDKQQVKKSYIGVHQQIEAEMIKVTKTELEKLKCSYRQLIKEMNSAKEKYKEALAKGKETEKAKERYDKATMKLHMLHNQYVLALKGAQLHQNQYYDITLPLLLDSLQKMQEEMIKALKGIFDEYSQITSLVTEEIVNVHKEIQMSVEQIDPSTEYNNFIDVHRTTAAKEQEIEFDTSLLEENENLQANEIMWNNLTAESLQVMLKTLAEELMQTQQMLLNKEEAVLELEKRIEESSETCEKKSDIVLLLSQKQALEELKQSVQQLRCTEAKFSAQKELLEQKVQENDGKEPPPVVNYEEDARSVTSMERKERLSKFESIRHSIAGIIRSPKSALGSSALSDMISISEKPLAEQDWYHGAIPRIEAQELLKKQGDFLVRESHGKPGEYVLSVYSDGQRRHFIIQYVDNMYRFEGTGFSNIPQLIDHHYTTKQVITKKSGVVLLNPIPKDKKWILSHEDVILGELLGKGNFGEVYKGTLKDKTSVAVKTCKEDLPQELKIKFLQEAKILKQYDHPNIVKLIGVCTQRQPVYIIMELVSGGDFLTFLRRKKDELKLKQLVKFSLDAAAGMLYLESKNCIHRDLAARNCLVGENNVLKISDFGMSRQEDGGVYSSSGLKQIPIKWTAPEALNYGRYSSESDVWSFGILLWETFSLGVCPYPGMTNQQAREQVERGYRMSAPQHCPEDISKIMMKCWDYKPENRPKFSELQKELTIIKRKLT
Chain of Tyrosine-protein kinase CSK (Homo sapiens) (P41240 2-450 limits assumed): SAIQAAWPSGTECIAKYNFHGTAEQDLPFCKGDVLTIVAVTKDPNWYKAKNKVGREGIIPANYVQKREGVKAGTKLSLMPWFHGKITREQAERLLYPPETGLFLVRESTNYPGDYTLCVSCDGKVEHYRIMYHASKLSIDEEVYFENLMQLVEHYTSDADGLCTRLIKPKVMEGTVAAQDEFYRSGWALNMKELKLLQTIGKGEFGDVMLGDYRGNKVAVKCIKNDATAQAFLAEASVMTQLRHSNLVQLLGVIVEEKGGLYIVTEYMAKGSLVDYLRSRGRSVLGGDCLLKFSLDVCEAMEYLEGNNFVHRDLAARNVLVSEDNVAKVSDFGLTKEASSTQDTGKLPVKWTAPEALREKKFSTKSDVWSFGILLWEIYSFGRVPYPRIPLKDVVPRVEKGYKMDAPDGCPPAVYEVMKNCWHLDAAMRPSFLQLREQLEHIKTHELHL

## CC(C)(O)CNc1ncc(-c2ccnc(Nc3ccnc(Cl)c3)n2)c(CC2CC2)n1
[1]
  Activity: 109%
[2]
  Activity: 109%
[3]
  Activity: 98%
[4]
  Activity: 93%
[5]
  inhibition: inactive
[6]
  inhibition: inactive
[7]
  inhibition: inactive
[8]
  inhibition: inactive
[9]
  inhibition: inactive
[10]
  inhibition: inactive
[11]
  inhibition: inactive
[12]
  inhibition: inactive
[13]
  inhibition: inactive
[14]
  inhibition: inactive
[15]
  inhibition: inactive
[16]
  inhibition: inactive
[17]
  inhibition: inactive
[18]
  inhibition: inactive
[19]
  inhibition: inactive
[20]
  inhibition: inactive
